High-throughput results as filed in PubChem BioAssay.
CHRM1 PAM: human CHRM1 positive allosteric modulation; P11229; CHO-K1 hM1, Fluo-8 calcium fluorescence, ACh EC20; 0% = ACh EC20, 100% = maximal ACh; activation, % at 3 µM; 360,000 tested, 0.088% active; AID 588819; in the data active means activation above about 19%, passing the limit was not always enough
CHRM1 agonist: agonists of human M1 muscarinic receptor; 360,000 tested, 0.33% active; P11229; CHO-K1 hM1, Fluo-8 calcium fluorescence, agonist mode; 0% DMSO, 100% acetylcholine EC100; activation, % at 3 µM;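 active means activation above the run's mean compound activation plus 3 SD, cut at about 16% in these data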;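 further: peak over basal fluorescence ratio within a 140 s kinetic read after compound addition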
M5 PAM: positive allosteric modulators of human muscarinic M5 receptor; CHO-K1 hM5, Fluo-8 calcium, ACh EC20 PAM; 0% = ACh EC20, 100% = ACh EC100; activation, % at 3 µM; 360,000 tested, 0.3% active; P08912;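 active means activation above the run cutoff, the mean activation of all test compounds plus 3 SD, cut at about 18% in these data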
Target sequence (P08912 whole entry, looked up): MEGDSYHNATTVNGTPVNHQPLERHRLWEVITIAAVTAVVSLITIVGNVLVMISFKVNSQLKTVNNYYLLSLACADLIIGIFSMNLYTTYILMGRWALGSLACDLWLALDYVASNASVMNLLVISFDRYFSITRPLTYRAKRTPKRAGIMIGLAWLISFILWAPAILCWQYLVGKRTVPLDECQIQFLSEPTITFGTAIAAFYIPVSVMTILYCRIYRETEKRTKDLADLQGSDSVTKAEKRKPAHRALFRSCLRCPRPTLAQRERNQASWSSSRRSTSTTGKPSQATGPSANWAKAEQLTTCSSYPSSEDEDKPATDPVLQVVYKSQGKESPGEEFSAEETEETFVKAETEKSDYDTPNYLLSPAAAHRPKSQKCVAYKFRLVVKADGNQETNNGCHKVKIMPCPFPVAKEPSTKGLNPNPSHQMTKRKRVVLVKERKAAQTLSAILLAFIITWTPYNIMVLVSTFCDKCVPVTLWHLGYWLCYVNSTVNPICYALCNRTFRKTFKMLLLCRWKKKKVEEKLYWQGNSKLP
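system = human M5 receptor in CHO-K1 cells | reagent = EC20 acetylcholine as agonist stimulus | compound dosing = single-point, 3 µM nominal | incubation = Fluo-8 loading 80 min at 37 °C plus 30 min room temperature | detection = Fluo-8 calcium dye fluorescence, kinetic read | benchmarks = low control EC20 acetylcholine (0%), high control EC100 acetylcholine (100%)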
CHRM1 antagonist: antagonists of human M1 muscarinic receptor. P11229. CHO-K1 hM1, Fluo-8 calcium fluorescence, ACh EC80 antagonist. inhibition, % at 3 µM. 360,000 tested, 1.3% active;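 active means percent inhibition above its own plate's cutoff, namely the mean of that plate's compound wells plus 3 SD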;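 further: peak over basal fluorescence ratio during 140 s after agonist addition; 0% = ACh EC80 plus DMSO and 100% = DMSO alone without agonist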
CHRM5 antagonist: blocks acetylcholine activation of human M5 receptor. P08912. CHO-hM5 cells, Fluo-8 calcium fluorescence, ACh EC80. inhibition, % at 3 µM. 360,000 tested, 0.59% active;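 active means inhibition above a per-plate cutoff, the mean of that plate's test compounds plus 3 SD, cut at about 27% in these data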;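 further: 0% = acetylcholine EC80 with DMSO and 100% = DMSO without agonist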
M5 ag: agonists of human muscarinic M5 receptor (CHRM5). CHO-K1 hM5 cells, Fluo-8 calcium fluorescence; 0% DMSO wells, 100% maximal acetylcholine response. activation, % at 3 µM. 360,000 tested, 0.19% active. AID 624037;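 active means activation above the run's mean over test compounds plus 3 SD, cut at about 23% in these data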;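 further: signal is peak over basal fluorescence ratio across the kinetic read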
* = called active by the depositor; x = not tested or not shown. Compounds with a hit are over-represented: about 2% of the library has one in this group of screens.

SMILES	CHRM1 PAM	CHRM1 agonist	M5 PAM	CHRM1 antagonist	CHRM5 antagonist	M5 ag
CCOC(=O)C1CCCN(C2CC(=O)N(c3ccccc3)C2=O)C1 (centres undefined)	1	-1	5	1	-1	0
COc1ccc(OC)c(Nc2nc(NCCCN(C)C)nc(N)c2[N+](=O)[O-])c1	5	-2	-6	-3	10	1
COc1ccc(OC)c(S(=O)(=O)NCC(c2ccco2)N2CCc3ccccc32)c1 (centres undefined)	24*	2	0	-24	6	2
O=C(NCc1cccc(F)c1)c1cccc2c1C(=O)c1ccc(N3CCCC3)cc1S2(=O)=O	-18	27*	-36	33*	17	35*
CC(=O)Nc1ccc(Sc2ncccc2C(=O)Nc2ccc(F)cc2)cn1	-24	69*	-14	52*	15	50*
N=C1CCCC1C(=S)SCCC(N)=O (centres undefined)	-4	-1	2	-7	-3	-2
Cc1ccc(S(=O)(=O)N(C)c2ccc(C(=O)NC3CCCCC3)cc2)cc1	5	-4	1	-15	1	0
Cc1cc(C(=O)NCc2cc(F)cc3c2OCOC3)nn1C	4	-2	-6	-9	16	-2
COc1ccccc1C(CNC(=O)c1cccc(NS(=O)(=O)c2ccc(C)c(F)c2)c1)N1CCCC1 (centres undefined)	-26	-8	-27	84*	15	-10
CC1Sc2ccc(S(=O)(=O)N3CCC(C(=O)Nc4ccc(Cl)cc4)CC3)cc2NC1=O (centres undefined)	-14	-1	-13	45*	33*	0
Cc1cc(NCc2ccccc2)n2ncc(-c3ccccc3)c2n1	-22	-8	-13	39*	4	-5
COc1ccccc1-c1cccc(-c2nc(C(=O)N3CCCCC3)cc3c2[C@@H](CCO)N(S(=O)C(C)(C)C)C3)c1 (some centres undefined)	-3	-3	-10	8	7	4
CCNC(=O)COC(=O)c1cc(-c2ccc(OC)cc2)nc2ccccc12	-9	-3	-20	14*	8	-1
COCCNc1nc(NCc2cccc(OC)c2OC)c2sccc2n1	-9	-6	-7	1	9	0
CCN(CC)CC#CCC(C)(c1ccccc1)c1ccccc1	-21	-5	-21	72*	17	-12
CCCCNC(=O)C1(C)CCN1C(=O)c1ccc2sccc2c1 (centres undefined)	3	-4	0	-6	0	-1
Fc1ccc(-[n+]2nc(Nc3ccccc3)sc2-c2c3ccccc3cc3ccccc23)cc1	-8	19*	-20	26	39*	36*
COc1cc(C(C)=O)ccc1OCCN1CCC(Cc2ccccc2)CC1	-24	-1	-5	45*	8	-15
c1coc(CN(Cc2ccco2)c2ncnc3c2oc2ccccc23)c1	-16	0	-23	37*	32*	4
CCOC(=O)c1c(-c2ccccc2)csc1NC(=O)/C(C#N)=C/c1ccc(O)c(OC)c1	4	17*	3	29	14	19
COCCNc1nc(NCc2ccccc2F)c2sccc2n1	-6	-2	-9	0	14	2
Cc1cccc(NC(=O)c2nc[nH]c2C(=O)NCCCCNC(=O)c2[nH]cnc2C(=O)Nc2cccc(C)c2)c1	5	-2	7	-3	-2	4
COc1cc(NC(=O)c2cc([N+](=O)[O-])ccc2NC(=O)CN2CCN(c3ccccn3)CC2)cc(OC)c1	-11	-4	-14	34*	27	-2
COC(=O)[C@@H]1ON2OCC(C)=C3CCCC[C@@]32[C@H]1C(=O)OC	x	x	9	x	-11	3
CC(C)(C)OC(=O)NC1CC2CCCC(C1)N2Cc1ccccc1 (centres undefined)	-30	-9	-29	98*	-2	-26
Cc1ccc(-c2nc(C=Nc3cccc(C)c3)c(O)o2)cc1	5	-2	18*	-10	-1	1
CC#C[C@@H](CC)c1ccc2ccn(C)c2c1	5	-4	-5	3	27*	-5
